Legend:
[1] = molecular target: IN 3'-processing catalysis (Human immunodeficiency virus type 1 group M subtype B, UniProt P12497); experiment: IN enzymatic assay, 3'-processing; type: biochemical, HIV-1
[2] = molecular target: IN strand transfer catalysis (Human immunodeficiency virus type 1 group M subtype B, UniProt P12497); experiment: IN enzymatic assay, strand transfer; type: biochemical, HIV-1
[3] = tested on: Flag-6x-histidine construct; experiment: Quench counter-screen; conditions: compounds tested at 10 µM
Outline: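 Run as the integrase–LEDGF/p75 AlphaScreen, with one Flag-6xhistidine construct replacing both proteins. Compound incubations were 30 min then 60 min at 4 °C. Ni-chelate donor and anti-FLAG acceptor beads were added at 20 µg/mL each for 1 h at 30 °C, kept from light. Acceptor-bead emission gave percent inhibition.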

[4] = tested on: LNCaP cells; experiment: MTT cytotoxicity assay in LNCaP cells; type: cell-based
[5] = tested on: HIV-1; experiment: Antiviral MTT/MT-4 assay; type: cell-based; conditions: MT-4 cells, 13 µM

Oc1ccc(CNc2cccc(C(F)(F)F)c2)c2cccnc12 [Q2–5]
IC50 [1]: > 20 µM
IC50 [2]: > 20 µM
Quench % Inhib. [3]: <50%

Oc1c(Cl)cc(Cl)c2cccnc12 [QB, 5,7-dichloroquinolin-8-ol]
IC50 [1]: > 20 µM
IC50 [2]: > 20 µM
Quench % Inhib. [3]: <50%

Cc1ccc(S(=O)(=O)NC(=O)Oc2cccc3cccnc23)cc1 [Q4-1]
cytotoxicity in MTT LNCaP assay (in words) [4]: low cytotoxicity
IC50 [1]: > 20 µM
IC50 [2]: > 20 µM
Quench % Inhib. [3]: <50%

CCC(=O)NC(c1ccc(OC)c(OC)c1)c1cc(Cl)c2cccnc2c1O (stereo not shown) [Q1–9]
Quench % Inhib. [3]: <50%

CCOc1ccc(NCc2ccc(O)c3ncccc23)cc1 [Q2–12]
Quench % Inhib. [3]: <50%

Oc1ccc(Cc2ccc(O)c3ncccc23)c2cccnc12 [Q2-2]
cytotoxicity in MTT LNCaP assay (in words) [4]: notable cytotoxicity
Quench % Inhib. [3]: <50%

Oc1ccc(CNc2ccc(C(F)(F)F)cc2)c2cccnc12 [Q2–3]
IC50 [1]: > 20 µM
IC50 [2]: > 20 µM
Quench % Inhib. [3]: <50%

O=C(CC(Sc1cccc2cccnc12)c1ccc(F)cc1)c1cccs1 (stereo not shown) [Q5-2]
IC50 [1]: > 20 µM
IC50 [2]: > 20 µM
Quench % Inhib. [3]: <50%

CC(=O)NC(c1ccccc1)c1cc(Cl)c2cccnc2c1O (stereo not shown) [Q1–5]
IC50 [1]: > 20 µM
IC50 [2]: > 20 µM
Quench % Inhib. [3]: <50%

Oc1ccc(Cl)c2cccnc12 [QA, 5-chloroquinolin-8-ol]
IC50 [1]: > 20 µM
IC50 [2]: > 20 µM
Quench % Inhib. [3]: <50%

Cc1ccccc1NCc1ccc(O)c2ncccc12 [Q2-1]
Quench % Inhib. [3]: <50%

CCC(=O)NC(c1ccccc1OC)c1ccc2cccnc2c1O (stereo not shown) [Q1–2]
cytotoxicity in MTT LNCaP assay (in words) [4]: notable cytotoxicity
IC50 [1]: > 20 µM
IC50 [2]: > 20 µM
Quench % Inhib. [3]: <50%

Cc1ccc(NCc2ccc(O)c3ncccc23)cc1 [Q2–8, 5-((p-tolylamino)methyl)quinolin-8-ol]
Quench % Inhib. [3]: <50%

Oc1ccc(CN2CCN(Cc3ccccc3)CC2)c2cccnc12 [Q3–9]
IC50 [1]: > 20 µM
IC50 [2]: > 20 µM
Quench % Inhib. [3]: <50%

Oc1ccc(CN2CCCCC2)c2cccnc12 [Q3-1]
cytotoxicity in MTT LNCaP assay (in words) [4]: negligible inhibition of cell growth
Quench % Inhib. [3]: <50%

Oc1ccc(CN2CCN(c3ccccc3)CC2)c2cccnc12 [Q3–7]
cytotoxicity in MTT LNCaP assay (in words) [4]: notable cell-growth inhibition
Quench % Inhib. [3]: <50%

CN1CCN(Cc2ccc(O)c3ncccc23)CC1 [Q3-2]
cytotoxicity in MTT LNCaP assay (in words) [4]: negligible inhibition of cell growth
Quench % Inhib. [3]: <50%

O=C(CC(Sc1cccc2cccnc12)c1ccc(OC(F)F)cc1)c1ccco1 (stereo not shown) [Q5-1]
IC50 [1]: > 20 µM
IC50 [2]: > 20 µM
Quench % Inhib. [3]: <50%

Cc1cccc(NCc2ccc(O)c3ncccc23)c1 [Q2–11]
IC50 [1]: > 20 µM
IC50 [2]: > 20 µM
Quench % Inhib. [3]: <50%

CCC(=O)NC(c1cccs1)c1cc([N+](=O)[O-])c2cccnc2c1O (stereo not shown) [Q1–6]
IC50 [1]: > 20 µM
IC50 [2]: > 20 µM
Quench % Inhib. [3]: <50%

CCC(=O)NC(c1ccc(OC)cc1)c1cc([N+](=O)[O-])c2cccnc2c1O (stereo not shown) [Q1–4]
IC50 [1]: > 20 µM
IC50 [2]: > 20 µM
Quench % Inhib. [3]: <50%

CC(=O)NC(c1ccc(N(C)C)cc1)c1cc(Cl)c2cccnc2c1O (stereo not shown) [Q1–10]
Quench % Inhib. [3]: <50%

Oc1ccccc1C(Nc1nccs1)c1ccc2cccnc2c1O (stereo not shown) [Q1–12]
Quench % Inhib. [3]: <50%

COc1cccc(C(NC(C)=O)c2ccc3cccnc3c2O)c1 (stereo not shown) [Q1–3]
IC50 [1]: > 20 µM
IC50 [2]: > 20 µM
Quench % Inhib. [3]: <50%

CCOC(=O)C1CCCN(Cc2ccc(O)c3ncccc23)C1 (stereo not shown) [Q3–6]
Quench % Inhib. [3]: <50%

Oc1ccc(CNc2ccccc2Cl)c2cccnc12 [Q2–14]
Quench % Inhib. [3]: <50%

CCOCc1ccc(O)c2ncccc12 [QC, 5-(ethoxymethyl)quinolin-8-ol]
IC50 [1]: > 20 µM
IC50 [2]: > 20 µM
Quench % Inhib. [3]: <50%

Cc1cccnc1NCc1ccc(O)c2ncccc12 [Q2–9]
IC50 [1]: > 20 µM
IC50 [2]: > 20 µM
Quench % Inhib. [3]: <50%

CCC(=O)NC(c1ccco1)c1cc(Cl)c2cccnc2c1O (stereo not shown) [Q1–8]
Quench % Inhib. [3]: <50%

CCOC(=O)C1CCN(Cc2ccc(O)c3ncccc23)CC1 [Q3–8]
IC50 [1]: > 20 µM
IC50 [2]: > 20 µM
Quench % Inhib. [3]: <50%

COc1cccc(NCc2ccc(O)c3ncccc23)c1 [Q2–7]
cytotoxicity in MTT LNCaP assay (in words) [4]: notable cytotoxicity
IC50 [1]: > 20 µM
IC50 [2]: > 20 µM
Quench % Inhib. [3]: <50%

Cc1cccc(NCc2ccc(O)c3ncccc23)c1C [Q2–6]
antiviral activity at maximum testable concentration [5]: no antiviral activity could be detected
IC50 [1]: > 20 µM
IC50 [2]: > 20 µM
Quench % Inhib. [3]: <50%

CCCC(=O)NC(c1ccc(OC)cc1)c1ccc2cccnc2c1O (stereo not shown) [Q1–11]
Quench % Inhib. [3]: <50%

CCCC(=O)NC(c1ccccc1)c1ccc2cccnc2c1O (stereo not shown) [Q1-1]
cytotoxicity in MTT LNCaP assay (in words) [4]: notable cytotoxicity
IC50 [1]: > 20 µM
IC50 [2]: > 20 µM
Quench % Inhib. [3]: <50%

COc1ccc(C(NC(C)=O)c2cc([N+](=O)[O-])c3cccnc3c2O)cc1OC (stereo not shown) [Q1–7]
Quench % Inhib. [3]: <50%

Cc1ccc(NCc2ccc(O)c3ncccc23)cc1C [Q2–13, 5-(((3,4-dimethylphenyl)amino)methyl)quinolin-8-ol]
Quench % Inhib. [3]: <50%

Oc1ccc(CNc2ccccc2F)c2cccnc12 [Q2–10]
IC50 [1]: > 20 µM
IC50 [2]: > 20 µM
Quench % Inhib. [3]: <50%

Cc1cccc(NCc2ccc(O)c3ncccc23)n1 [Q2–4]
IC50 [1]: > 20 µM
IC50 [2]: > 20 µM
Quench % Inhib. [3]: <50%

Source: paper PMC6188675 (Journal of medicinal chemistry, 2013)
